Experimental data as given in PMC6281781 (Structure (London, England : 1993), 2018).

How the values were obtained:
[1] = test system: PACSIN3 SH3 domain; assay: NMR 1H,15N-HSQC chemical shift titration with PACSIN3 SH3 domain; format: binding, chicken; details: for affinity for PACSIN3 SH3 domain relative to wildtype (in words): mutations in the TRPV4-PRR, interaction not fully abolished, Fig. S6, Table S1
Outline: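 Chicken PACSIN3 SH3 domain (N-terminal His6) was 15N-labelled in E. coli minimal medium and purified by NiNTA then Superdex75 SEC. It was held at 250 μM in 10 mM Tris pH7, 100 mM NaCl and titrated from concentrated stocks with peptide (wildtype, AAWAA, P128A or P128A/P129L) and/or lipid, with the second ligand added sequentially. HSQC shifts were fitted for KD.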

[2] = biological target: chicken PACSIN3 SH3 domain (chicken); assay: NMR titration
[3] = biological target: chicken PACSIN1 SH3 domain (chicken); assay: NMR titration

CCCCCCCC(=O)OC[C@H](COP(=O)(O)O[C@@H]1[C@H](O)[C@H](O)[C@@H](OP(=O)(O)O)[C@H](OP(=O)(O)O)[C@H]1O)OC(=O)CCCCCCC [PIP2, diC8-PI(4,5)P2, reference compound] was tested, and the “interaction with PACSIN3 SH3 domain (in words)” value ([1]; PIP2 added to isolated 15N-PACSIN3 SH3, no chemical shift changes in 1H,15N-HSQC) was “does not interact”.
For “P128A/P129L: TRPV4 N-terminal peptide with double mutation P128A/P129L in the PRR (ENKRWRRRVVEKPVAGTKGPAPNALPILKV; left off: His6-SUMO, N-terminal, cleaved)”, the “affinity for PACSIN3 SH3 domain relative to wildtype (in words)” value [1] was “weakened”.
“P128A: TRPV4 N-terminal peptide with single P128A mutation in the PRR (ENKRWRRRVVEKPVAGTKGPAPNAPPILKV; left off: His6-SUMO, N-terminal, cleaved)” was tested, and the “affinity for PACSIN3 SH3 domain relative to wildtype (in words)” value [1] was “weakened”.
In the case of “chicken TRPV4 PIP2 binding domain plus proline rich region peptide (PBD-PRR, residues 105-134) (from UniProt A0A1D5PXA5 105-134)”, the Kd [2] is reported as 74.2 µM.
Work on “chicken TRPV4 proline rich region peptide (PRR, residues 121-134), native sequence (from UniProt A0A1D5PXA5 121-134)” yielded a Kd [3] of 51.6 µM and a Kd [2] of 68.6 µM.
